# Screening data as filed in PubChem.
# HSV replic up – HSV replication enhancement; HSV replication augmentation in cells, fold increase; hit rate 0.005% among 220,000; AID 1956; maximum fold increase; in the data active means maximum fold increase above about 1.5; tested in PC3 cells
# Rad51 HR inh – blocks human Rad51 in homologous recombination; hRad51 DNA strand exchange, fluorescence dequenching; hit rate 0.085% among 200,000; Q06609; inhibition, % at 10 µM;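 active means inhibition above 40% at the single screening dose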;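 further: 0% = DMSO control wells and 100% = blanks with heterologous ssDNA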
#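 Material: hRad51 filaments on single-stranded DNA; Reagent: Donor/quencher-labelled 47-bp dsDNA substrate; Compound: 10 µM final, single point; Schedule: 37 °C 15-min filament assembly, 30-min compound preincubation, 15-min exchange; Technique: FRET fluorescence, excitation 485 nm, emission 520 nm; Benchmarks: control wells and blank wells on each plate.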
# ABCG2 inh – blocks JC-1 efflux by human ABCG2 transporter; Q9UNQ0; IgMXP3 cells, flow cytometry; inhibition, % at 6.6 µM; hit rate 0.1% among 190,000;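 active means inhibition above 80%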;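 further: 0% = DMSO and 100% = nicardipine control wells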
#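 material = IgMXP3 (ABCG2) plus far-red-tagged CCRF-Adr (ABCB1) cells | amount = 3 million cells/mL, equal mix of both lines | also added = JC-1 transporter substrate | dosing = one concentration, 6.6 µM final | schedule = 10 min at 25 °C | measured by = flow cytometric JC-1 green MFI at 530 nm | read-out basis = percent efflux inhibition, scaled nicardipine 100% to DMSO 0%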
# ABCB6 inh 2 – inhibitors of human ABC transporter ABCB6; K562-ABCB6 porphyrin accumulation, flow cytometry, 1 h; active compounds read low; fluorescence ratio to DMSO, % at 10 µM; hit rate 0.19% among 360,000;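 active means fluorescence ratio to DMSO below 75%, the collection mean minus 3 SD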;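 further: signal is porphyrin accumulated inside mitochondria; 100% equals median channel fluorescence of DMSO control wells; lower ratio means ABCB6 inhibition with less porphyrin fluorescence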
# p97 inhibitor – blocks human p97 ATPase activity | inhibition, % at 8 µM | hit rate 0.42% among 220,000 | P55072 | recombinant p97 ATPase, Kinase-Glo ATP luminescence, 3 h; in the data active means inhibition above about 15%;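 further: 0% = DMSO vehicle and 100% = wells lacking enzyme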
# Target sequence (P55072 whole entry, looked up): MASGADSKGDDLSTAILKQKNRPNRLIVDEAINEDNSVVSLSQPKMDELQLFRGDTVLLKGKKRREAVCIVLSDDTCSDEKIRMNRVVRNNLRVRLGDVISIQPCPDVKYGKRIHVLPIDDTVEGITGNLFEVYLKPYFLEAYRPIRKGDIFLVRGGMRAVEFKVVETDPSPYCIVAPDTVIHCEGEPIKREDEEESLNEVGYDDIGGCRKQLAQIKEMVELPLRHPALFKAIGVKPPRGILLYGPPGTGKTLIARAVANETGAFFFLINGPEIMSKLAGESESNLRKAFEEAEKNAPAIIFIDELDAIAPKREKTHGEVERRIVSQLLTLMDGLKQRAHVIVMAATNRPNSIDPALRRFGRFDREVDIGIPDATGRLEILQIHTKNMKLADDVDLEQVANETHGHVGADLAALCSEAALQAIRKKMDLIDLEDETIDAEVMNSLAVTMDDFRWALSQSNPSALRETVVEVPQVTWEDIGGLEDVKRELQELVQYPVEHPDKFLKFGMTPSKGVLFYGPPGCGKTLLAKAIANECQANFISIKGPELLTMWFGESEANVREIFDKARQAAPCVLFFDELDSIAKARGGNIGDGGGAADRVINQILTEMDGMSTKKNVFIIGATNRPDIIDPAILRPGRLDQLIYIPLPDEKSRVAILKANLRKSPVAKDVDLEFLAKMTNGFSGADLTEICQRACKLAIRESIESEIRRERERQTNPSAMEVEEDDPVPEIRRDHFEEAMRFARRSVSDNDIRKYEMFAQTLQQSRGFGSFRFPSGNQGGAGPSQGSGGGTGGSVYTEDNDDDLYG
# ABCB1 inh – inhibitors of human ABCB1 transporter, ABCG2 counter-screen; CCRF-Adr cells, JC-1 efflux, flow cytometry; inhibition, % at 6.6 µM; P08183; hit rate 0.067% among 190,000; in the data active means inhibition above about 40%;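 further: 0% = vehicle and 100% = reference inhibitor; higher value means more JC-1 retained so stronger ABCB1 efflux block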
# ABCB6 blocker 1 – inhibitors of human ABC transporter ABCB6; shares compounds with ABCB6 inh 2; K562-ABCB6 porphyrin accumulation, flow cytometry, 1 h; active compounds read low; ratio response (% of DMSO), % at 10 µM; 700 tested, under 10 active; AID 602430;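 active means repeat-averaged ratio response below 75% of DMSO, the collection mean minus 3 SD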;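 further: median porphyrin fluorescence at 575 nm with 488 nm excitation from mitochondria; lower ratio means less porphyrin signal so ABCB6 inhibition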
# * hit, by the source's call; i = inactive; · = no result given. In the library only some 0.55% were active in any assay of this set; here they are far more common.
SMILES,HSV replic up,Rad51 HR inh,ABCG2 inh,ABCB6 inh 2,p97 inhibitor,ABCB1 inh,ABCB6 blocker 1
COc1ccc(NC(=O)C2CCCN2S(=O)(=O)c2ccc(C)cc2)cc1 (centres undefined),i,0,1,45*,0,1,102
CCOc1ccc(OCC)c(NC(=O)CN2CCN(c3cccc(C)c3)C(C)C2)c1 (centres undefined),·,·,9,97,1,2,·
CCOC(=O)C1CCN(C(=O)CCc2nnc3ccc(N4CCN(C)CC4)nn23)CC1,·,·,·,98,·,·,101
CC(C)=NNc1cnnc2ccc([N+](=O)[O-])cc12,·,·,·,98,·,·,·
CC1(C(=O)NS(=O)(=O)c2ccc(C#N)cc2)CCN1C(=O)Cc1cc(F)ccc1F (centres undefined),·,·,·,104,·,·,99
CCOC(=O)C1=C(Cn2cnc3ccccc32)NC(=O)NC1c1cc(C)ccc1C (centres undefined),i,8,10,95,6,1,·
CNC(=S)N/N=C/c1ccc(-c2cccc(C(=O)O)c2)o1,i,3,·,106,-24,·,·
CCc1ccc(S(=O)(=O)N2CC(=O)Nc3ccccc32)cc1,i,-8,0,94,0,0,·
O=C(c1ccc(COc2ccc3ccccc3c2)o1)N1N=C(C(F)F)CC1(O)C(F)F (centres undefined),i,2,24,103,-6,-1,101
Cc1nc(C(F)(F)F)ccc1C(=O)N1CCCC(C(=O)O)CC1 (centres undefined),·,·,·,103,·,·,·
CC1CCCC(C)N1C(=O)CN1C(=O)NC2(CCCCCC2)C1=O (centres undefined),·,·,·,104,·,·,·
Cc1c(NC(=O)c2cc3c(=O)n4ccccc4nc3s2)c(=O)n(-c2ccccc2)n1C,i,16,·,93,4,·,·
O=C(NCC1CCCCC1)c1ccc2nc([C@@H]3O[C@H](CO)[C@@H](O)[C@H]3O)[nH]c2c1,·,·,·,100,·,·,·
Cc1ccc(S(=O)(=O)C2(C(=O)N3CCN(c4ccccc4F)CC3)CC2)cc1,·,·,·,72*,·,·,101
Cc1ccccc1S(=O)(=O)NC(=O)C1(C)CCN1C(=O)CCc1ccc(Cl)cc1Cl (centres undefined),·,·,·,97,·,·,97
CC(=O)c1ccc(NC(=O)CCc2nnc3ccc(N4CCC5(CC4)OCCO5)nn23)cc1,·,·,·,97,·,·,·
COCCn1c(=NC(=O)CSC(C)=O)sc2cc(OC)ccc21,i,6,35,97,-6,2,·
CN1C[C@@H]2[C@@H]3C(=O)N(C)C(=O)[C@@H]3[C@](Cc3ccccc3)(C1=O)N2C(=O)c1ccc(Cl)cc1,·,·,·,97,·,·,·
CN1C[C@@H]2[C@@H]3C(=O)N(Cc4ccccc4)C(=O)[C@@H]3[C@](C)(C1=O)N2C(=O)c1ccc(Br)cc1,·,·,·,94,·,·,·
Cc1cc(C(=O)COc2ccc(Br)cc2F)c(C)n1CC1CCCO1 (centres undefined),·,·,·,71*,·,·,97
CCOC(=O)C1CCN(Cc2ccc(F)c(Br)c2)CC1,i,1,-3,69*,2,-1,99
COc1ccc(C(=O)NCc2ccc3c(c2)cc(C)n3C)cc1OC,i,8,-1,100,4,-1,·
CCCCCN(C(=O)CCC(=O)OC(C)C(=O)c1ccc(CC)cc1)c1c(N)n(CCCC)c(=O)[nH]c1=O (centres undefined),·,·,·,95,·,·,98
O=C(Nc1cccc(C(F)(F)F)c1)C1Cc2c(-c3ccccc3Oc3ccccc3)ccnc2O1 (centres undefined),·,·,·,87,·,·,99
Cc1ccc(C(=O)OCC(=O)c2c[nH]c3ccccc23)cc1S(=O)(=O)N1CCCCC1,i,24,-6,70*,0,0,99
SMILES,HSV replic up,Rad51 HR inh,ABCG2 inh,ABCB6 inh 2,p97 inhibitor,ABCB1 inh,ABCB6 blocker 1
O=C1CC(c2ccccc2)CC(O)=C1C=NCc1ccccc1Cl (centres undefined),·,·,3,15*,0,1,97
COc1ccc(S(=O)(=O)N2CCN(Cc3cccc(F)c3)CC2)cc1,·,·,·,98,·,·,·
Cc1c(C(=O)NCc2ccc3c(c2)OCCO3)sc(=O)n1Cc1ccc(S(=O)(=O)N(C)C)cc1,·,·,·,95,·,·,·
CC(=O)N1C[C@H]2CON(C)[C@H]2C[C@H]1c1ccccc1Br,·,·,·,99,·,·,·
Cc1cccc(NC(=O)C2CCN(S(=O)(=O)c3c(C)noc3/C=C/c3ccco3)CC2)n1,i,5,8,51*,-4,3,98
CC1CCN(S(=O)(=O)c2ccc(Cl)s2)CC1,·,·,·,96,·,·,·
Cc1ccc(NS(=O)(=O)c2ccc(C)c(NC(=O)c3ccc(S(=O)(=O)N4CCCCCC4)cc3)c2)c(C)c1,·,·,·,116,·,·,·
Cc1ccc(F)c(S(=O)(=O)NC(=O)C2(C)CCN2C(=O)Cc2ccccc2Cl)c1 (centres undefined),·,·,·,94,·,·,100
COC(=O)c1nc(-n2nc(C)cc2C)ccc1Cl,i,0,3,95,2,0,·
FC(F)(F)Oc1ccccc1C(c1nnnn1C1CCCC1)N1CCN(C/C=C/c2ccccc2)CC1 (centres undefined),·,·,·,98,·,·,·
Cc1ccc(CN(C(=O)c2csnn2)C(C(=O)NC2CCCC2)c2ccco2)cc1 (centres undefined),·,·,·,73*,·,·,99
Cc1ccc(C(=O)Nc2cc(C)nn2CCC#N)cc1,·,·,·,74*,·,·,97
COC(=O)C1C(=O)C2=C(CC1C)NC(C)=C(C(=O)OC1CCCC1)C2c1ccc(N(C)C)cc1 (centres undefined),i,6,-1,96,1,0,·
O=C(CCC(=O)N1CCCC1)Nc1nnc(C2CCCCC2)s1,i,-5,3,93,-3,0,·
CCCCCN(C(=O)CCC(=O)OC(C)C(=O)Nc1ccccc1C)c1c(N)n(CCCC)c(=O)[nH]c1=O (centres undefined),·,·,·,98,·,·,103
CSc1ccccc1NC(=O)c1cc2c(=O)n3ccccc3nc2s1,·,·,·,102,·,·,101
CCc1cccc(NC(=O)c2sc3nc4n(c(=O)c3c2C)CCC4)c1,·,·,·,94,·,·,94
COc1ccc(NC(=O)C2Cc3c(-c4cccc(C(N)=O)c4)ccnc3O2)cc1OC (centres undefined),·,·,·,96,·,·,98
CCCCN(C(=O)CCC(=O)OCC(=O)NCc1ccccc1)c1c(N)n(CCC)c(=O)[nH]c1=O,·,·,·,101,·,·,102
CCCC(=O)Nc1ccc2c(c1)Cc1ccccc1-2,·,·,·,73*,·,·,99
O=C(COC(=O)C1CCC1)Nc1ccccc1Sc1ccccc1,i,6,6,94,0,1,·
CCCN=Cc1sc2ccc(OCC)cc2c1O,i,-8,4,74*,6,0,104
O=C(Nc1ccc2c(c1)OCO2)C1Cc2c(-c3ccc(Cl)cc3)ccnc2O1 (centres undefined),·,·,·,97,·,·,97
